Most compounds without a hit are left out; they make up all but 2.3% or so of the library.
TRPC6 act = mouse TRPC6 channel activation. Q61143. 310,000 tested, 0.13% active. AID 2550. B-score at 10 µM. HEK293-TRPC6 membrane potential dye fluorescence; active compounds read high;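 active = B-score of the integrated fluorescence ratio above library mean plus 3 SD, and starting fluorescence ratio within library mean plus 5 SD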;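 also: higher score means more depolarization so channel activation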
Target sequence (Q61143 whole entry, looked up): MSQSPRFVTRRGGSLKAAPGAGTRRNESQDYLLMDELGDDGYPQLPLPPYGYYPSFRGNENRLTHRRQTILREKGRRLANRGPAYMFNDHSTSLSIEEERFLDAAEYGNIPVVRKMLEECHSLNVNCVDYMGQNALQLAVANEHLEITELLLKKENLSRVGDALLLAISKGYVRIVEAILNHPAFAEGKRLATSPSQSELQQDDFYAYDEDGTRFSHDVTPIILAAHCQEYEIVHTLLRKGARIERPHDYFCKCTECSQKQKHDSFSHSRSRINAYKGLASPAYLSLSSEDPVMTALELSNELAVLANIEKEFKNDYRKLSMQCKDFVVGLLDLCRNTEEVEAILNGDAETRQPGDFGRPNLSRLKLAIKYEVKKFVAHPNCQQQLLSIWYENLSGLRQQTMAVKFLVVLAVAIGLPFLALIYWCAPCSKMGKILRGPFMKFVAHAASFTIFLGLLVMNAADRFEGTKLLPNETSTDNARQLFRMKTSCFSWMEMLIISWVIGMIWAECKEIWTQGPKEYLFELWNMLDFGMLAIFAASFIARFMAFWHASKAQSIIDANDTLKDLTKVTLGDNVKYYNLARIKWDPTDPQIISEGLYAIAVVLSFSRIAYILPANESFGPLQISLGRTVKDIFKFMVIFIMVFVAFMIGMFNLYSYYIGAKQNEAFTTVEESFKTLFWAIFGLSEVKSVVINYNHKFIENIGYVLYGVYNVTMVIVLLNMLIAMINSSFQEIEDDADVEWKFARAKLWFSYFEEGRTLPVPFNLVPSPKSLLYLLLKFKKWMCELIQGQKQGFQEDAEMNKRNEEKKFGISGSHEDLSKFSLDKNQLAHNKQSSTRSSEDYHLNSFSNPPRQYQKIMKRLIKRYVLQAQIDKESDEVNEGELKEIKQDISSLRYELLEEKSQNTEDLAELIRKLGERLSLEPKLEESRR
TRPC4 inh = inhibitors of mouse TRPC4 channel; Q9QUQ5; HEK293 TRPC4beta/mu-opioid, DAMGO-evoked Fluo4 calcium flux; active compounds read low; B-score at 10 µM; 300,000 tested, 0.39% active;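 active = B-score over 3 SD under the library average, no early fluorescence shift, positive overall ratio signal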
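System: stable TRPC4beta/mu-opioid receptor HEK293 cells; Dosing: single-point compound dosing; Measured by: Fluo4 Ca2+ flux fluorescence; Read-out basis: per-well B score of integrated baseline-normalized Fluo4 ratio.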
TRPC6 inh = inhibitors of mouse TRPC6 channel; Q61143; HEK293-TRPC6, membrane potential dye, ACh-evoked depolarization; active compounds read low; 310,000 tested, 1.1% active; B-score at 10 µM;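 active = B-score under library mean minus 3 SD, initial fluorescence not abnormally high, positive integrated signal ratio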;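 also: B-score derived from integrated fluorescence ratio over the kinetic read; more negative B-score means stronger inhibition of depolarization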
TRPC4 PAM = allosterically enhances the mouse TRPC4 cation channel | Q9QUQ5 | HEK293 TRPC4beta/mu-opioid, DAMGO EC20, Fluo-4 Ca2+ flux; active compounds read high | B-score at 10 µM | 310,000 tested, 0.42% active;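 active = B-score of calcium response area above 5 SD of library B-scores, with initial fluorescence ratio within 5 SD of library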;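 also: B-score of integrated fluorescence ratio over time as area under calcium response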
TRPC4 act = activators of mouse TRPC4 channel; Q9QUQ5; HEK293 TRPC4beta/mu-opioid, Fluo4 calcium fluorescence; active compounds read high; B-score at 10 µM; 310,000 tested, 0.49% active; AID 2237;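 active = B-score above 5 SD of library B-scores, and initial fluorescence ratio not above library mean plus 5 SD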;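 also: positive B-score marks a calcium rise read as TRPC4 activation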
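Assay system: HEK293 stable line with TRPC4beta plus mu-opioid receptor; schedule: 45 min room-temperature Fluo4 loading, 110 s read; technique: kinetic Fluo4 calcium fluorescence; evaluation: integrated baseline-normalised fluorescence ratio, converted to per-well B score; controls: buffer (low) and maximal DAMGO (high)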
Starred values were filed as active, the others as inactive; i = inactive.

SMILES | TRPC6 act | TRPC4 inh | TRPC6 inh | TRPC4 PAM | TRPC4 act
CCN(CCC(=O)Nc1cc(OC)cc(OC)c1)Cc1ccccc1 | i | i | i | i | 60*
CCOC(=O)c1sc2nc3c(SCC(=O)O)cc(C(=O)c4cc(F)ccc4O)cn3c(=O)c2c1C | i | i | i | i | i
CCOC(=O)N1CCc2c(sc(NC(=O)CN3CCOCC3)c2C(=O)Nc2ccccc2)C1 | i | i | i | i | i
NC(=O)C1Cc2ccccc2CN1S(=O)(=O)c1ccc(Cl)s1 (stereo unspecified) | i | i | i | i | i
Cc1ccc(Nc2c(-c3ccccc3)nc3cnccn23)cc1 | i | i | i | i | i
CCN(CC)C(NC(=O)c1ccccc1)C(=O)c1ccccc1 (stereo unspecified) | i | i | i | i | i
O=C(COc1ccccc1Cl)Nc1cc(NC(=O)COc2ccccc2Cl)cc(C(=O)O)c1 | i | i | i | i | i
CCCCN(CC)CCCNC(=O)c1cc2c(=O)[nH]c3ccccc3c2s1 | i | i | i | i | i
O=S(=O)(c1ccc(Oc2ccc(Br)cc2)cc1)N1CCOCC1 | i | i | i | 17* | i
CN(C)C(CNC(=O)CCNC(=O)c1ccc(Br)cc1)c1ccco1 (stereo unspecified) | i | i | i | i | i
CCCC(=O)Nc1cc(C)c2c(=O)oc3ccccc3c2n1 | i | i | i | i | i
C/C(=N\NC1=NCCN1)c1ccc(Cl)cc1 | i | i | i | i | i
O=C(CCNC(=O)Cn1ccc2ccccc2c1=O)NCc1ccccn1 | i | i | i | i | i
CCn1c(=N)n(CC(=O)c2ccc(Br)s2)c2ccccc21 | i | -6* | i | i | i
O=C(NCc1ccco1)c1ccc2nc3sc4c(c3c(=O)n2c1)CCCC4 | i | -6* | i | i | i
N/C(=N\OC(=O)C1CCCCC1)c1ccc(Cl)cc1 | i | i | i | i | i
COc1cccc(CN2C(=O)C(C)N(C(=O)c3ccccc3)c3ccccc32)c1 (stereo unspecified) | i | i | i | i | i
O=[N+]([O-])c1ccc(NC(=S)N2CCc3ccccc3C2)cc1 | i | -6* | i | i | i
CC(Sc1nnnn1-c1ccccc1)C(=O)Nc1ccccc1-c1ccccc1 (stereo unspecified) | i | i | i | i | i
O=C(CCc1ccccc1)NNC(=S)NC(=O)c1ccc(Cl)cc1 | i | i | i | i | 211*
Clc1ccc(CN2C3=NCCCN3c3ccccc32)cc1Cl | i | -6* | i | i | i
Cc1nc(Cl)nc(N(C)c2ccccc2)c1[N+](=O)[O-] | i | -6* | i | i | i
CCCCN(CC)CCCNC(=S)Nc1ccc2nc(N3CCN(CC)CC3)cc(C)c2c1 | i | i | i | i | 71*
C=CCOC(=O)C1=C[C@H](c2ccc(C(F)(F)F)cc2)[C@@H](CCCO)[C@H](OCC)O1 | i | -5* | i | i | i
Cc1cc(/C=N/NC(=O)c2cccc([N+](=O)[O-])c2)c(C)n1-c1ccc(Cl)cc1Cl | i | -6* | i | i | i
SMILES | TRPC6 act | TRPC4 inh | TRPC6 inh | TRPC4 PAM | TRPC4 act
Cc1cc2cc(CNC(=O)Nc3ccccc3)ccc2[nH]1 | i | i | i | i | i
COc1ccc(CCn2c(=S)[nH]c3cc(C(=O)N4CCOCC4)ccc3c2=O)cc1OC | i | i | i | 20* | i
Cc1c(NC(=O)CN2C(=O)NC3(CCC(C)CC3)C2=O)c(=O)n(-c2ccccc2)n1C (stereo unspecified) | i | i | i | i | i
CCOC(=O)c1c(NC(=O)CSc2nnc(C)c(=O)[nH]2)sc2c1CCCC2 | i | i | i | i | i
CCN(Cc1ccccc1)c1ccc(/C=N/N=C(N)N)cc1 | i | i | i | i | 145*
CCn1c(-c2ccc(N)cc2)nc2ccccc21 | i | i | i | i | 71*
O=C(CSc1ccccc1)NCC1(N2CCCCC2)CCCCC1 | i | i | i | i | i
CN(C)CCCN(C(=O)c1ccc(S(=O)(=O)N(C)C2CCCCC2)cc1)c1nc2ccc(F)cc2s1 | i | i | i | i | 140*
O=C(NC1CCCN(Cc2ccc(Cl)cc2)C1)C1CCC1 (stereo unspecified) | i | i | i | i | 136*
CCN(CC)C(=O)N1c2ccccc2C=Cc2ccccc21 | i | i | i | i | i
C(=N\c1nc2ccccc2[nH]1)/c1cccs1 | i | i | i | i | 54*
O=C(COc1ccc(Br)cc1)Nc1ccccc1C(=O)NC1CC1 | i | i | i | i | i
COc1ccc(OCc2nnc(SCC(=O)N3C(C)CCCC3C)o2)cc1 (stereo unspecified) | i | i | i | i | i
CCOC(=O)C1CCCN(CCC(=O)Nc2cccc(C)c2)C1 (stereo unspecified) | i | i | i | i | 54*
CCN(CC)C(=O)C1CCCN(Cc2ccc3ccccc3c2)C1 (stereo unspecified) | i | i | i | i | i
Nc1c2c(nc3sc4c(c13)CCCCC4)CCCCC2 | i | -5* | i | i | i
C1CCN(c2nc(N3CCCCC3)nc(N3CCNCC3)n2)CC1 | i | i | i | 22* | i
CN1CCN(C(=O)c2cccn(Cc3c(Cl)cccc3Cl)c2=O)CC1 | i | i | i | i | 184*
CCc1ccc(N/C(SC)=C(/C#N)C(N)=O)cc1 | i | i | i | i | i
CCOC(=O)C1(CCOC)CCN(Cc2ccccc2-c2ccco2)CC1 | i | i | i | i | 123*
O=C(CC1C(=O)NCCN1CC1CCCCC1)NCCc1ccc(F)cc1 (stereo unspecified) | i | i | i | i | 51*
O=C(Nc1nc2ccccc2s1)c1ccc(N2CCCCC2)c([N+](=O)[O-])c1 | i | i | i | i | i
C=CCn1c(NCc2ccco2)nc2ccccc21 | i | i | i | 34* | i
COc1ccc(-n2cc(CN(C)C(C)c3ccncn3)c(-c3cccc(F)c3)n2)cc1 (stereo unspecified) | i | -8* | i | i | i
O=C(NC(=S)NNC(=O)c1cccs1)c1ccc(Br)o1 | i | i | i | i | 180*

Bioassay records from PubChem.
